According to ChEMBL document CHEMBL2021876, “New pyridobenzoxazepine derivatives derived from 5-(4-methylpiperazin-1-yl)-8-chloro-pyrido[2,3-b][1,5]benzoxazepine (JL13): chemical synthesis and pharmacological evaluation” (J Med Chem, 2012):

Assays:
Hippocampus [1] = assay: In vivo displacement of [3H]Ketanserin from 5HT2A receptor in Sprague-Dawley rat hippocampus CA3 region at 13.75 mg/kg, ip qd for 28 days by autoradiography relative to control; assay type: functional; details: route intraperitoneal
In short: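 Rats (male Sprague-Dawley, N = 8/group) given daily ip injections for 28 days versus vehicle. Brain sections preincubated 1 h RT in 50 mM Tris-HCl pH 7.7, then 1 h RT with 3.0 nM [3H]ketanserin plus 1 μM prazosin and 100 nM tetrabenazine. Nonspecific: 1 μM methysergide. Washes 2 × 30 min ice-cold. Readout fmol/mg tissue as % of control, mean ± SEM.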

[2] = In vivo displacement of [3H]Nemonapride from dopamine D4 receptor in Sprague-Dawley rat dorsolateral frontal cortex at 13.75 mg/kg, ip qd for 28 days by autoradiography relative to control; assay type: functional; details: route intraperitoneal
[3] = target: T1, Serotonin 1a (5-HT1a) receptor/Adrenergic receptor alpha-1 (Rattus norvegicus) (UniProt P15823+P23944+P43140+P19327); assay: In vivo displacement of [3H]8-OH-DPAT from 5HT1A receptor in Sprague-Dawley rat dorsolateral frontal cortex at 13.75 mg/kg, ip qd for 28 days by autoradiography relative to control; assay type: functional, organism-based; parameters: dose 13.75 mg/kg
In short: (§1)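 Male Sprague-Dawley rats (200−225 g, N = 8/group) dosed ip once daily for 28 days, vehicle controls, decapitated; 10 μm frozen coronal sections. Preincubation 1 h RT in 50 mM Tris-HCl pH 7.6, 0.1% ascorbic acid, 4 mM CaCl2, 10 μM pargyline; then 1 h RT with 2.0 nM [3H]8-OH-DPAT. Nonspecific: 1 μM 5-HT. Saturating conditions; binding in fmol/mg tissue, % of control, mean ± SEM.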

[4] = target: T1, Serotonin 1a (5-HT1a) receptor/Adrenergic receptor alpha-1 (Rattus norvegicus); assay: In vivo displacement of [3H]8-OH-DPAT from 5HT1A receptor in Sprague-Dawley rat nucleus accumbens at 13.75 mg/kg, ip qd for 28 days by autoradiography relative to control; assay type: functional, organism-based; parameters: dose 13.75 mg/kg; in short: as §1
Caudate-putamen [5] = assay: In vivo displacement of [3H]8-OH-DPAT from 5HT1A receptor in Sprague-Dawley rat medial part of caudate putamen at 13.75 mg/kg, ip qd for 28 days by autoradiography relative to control; assay type: functional; details: route intraperitoneal; in short: as §1
Hippocampus [6] = assay: In vivo displacement of [3H]8-OH-DPAT from 5HT1A receptor in Sprague-Dawley rat hippocampus CA3 region at 13.75 mg/kg, ip qd for 28 days by autoradiography relative to control; assay type: functional; details: route intraperitoneal; in short: as §1
[7] = Lipophilicity, log K of the compound in IAM-PC-DD2 HPLC column by UV method; assay type: physicochemical; details: artificial membrane
[8] = target: T2, D(4) dopamine receptor (Homo sapiens) (UniProt P21917); assay: Displacement of [3H]-YM09151-2 from human cloned dopamine D4 receptor expressed in insect Sf9 cells at 10^-6 M after 60 mins by liquid scintillation counting
T2 sequence (whole entry): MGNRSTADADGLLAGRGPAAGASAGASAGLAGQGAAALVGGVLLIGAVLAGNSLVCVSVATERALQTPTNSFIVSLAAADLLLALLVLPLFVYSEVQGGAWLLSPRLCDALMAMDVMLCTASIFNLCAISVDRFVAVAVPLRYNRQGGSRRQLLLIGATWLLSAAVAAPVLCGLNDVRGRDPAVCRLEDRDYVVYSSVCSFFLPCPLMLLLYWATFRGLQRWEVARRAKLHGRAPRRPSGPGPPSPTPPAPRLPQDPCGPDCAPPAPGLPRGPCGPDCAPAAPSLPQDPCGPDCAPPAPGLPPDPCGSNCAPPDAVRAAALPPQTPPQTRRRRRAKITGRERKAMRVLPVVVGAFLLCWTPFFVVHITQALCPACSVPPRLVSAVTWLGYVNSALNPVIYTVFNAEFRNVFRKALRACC

Caudate-putamen [9] = assay: In vivo displacement of [3H]SCH-23390 from dopamine D1 receptor in Sprague-Dawley rat lateral part of caudate putamen at 13.75 mg/kg, ip qd for 28 days by autoradiography relative to control; assay type: functional; details: route intraperitoneal
In short: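 Forebrain sections from male Sprague-Dawley rats (N = 8/group) after 28 days of daily ip injections versus vehicle. Incubation 1 h RT in 50 mM Tris-HCl pH 7.4, 120 mM NaCl, 5 mM KCl, 2 mM CaCl2, 1 mM MgCl2 with 1 nM [3H]SCH-23390 and 100 nM ketanserin. Nonspecific: 1 μM cis-flupenthixol. Saturating conditions; fmol/mg tissue, % of control.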

[10] = target: D(2) dopamine receptor (Rattus norvegicus) (UniProt P61169); assay: In vivo displacement of [3H]Nemonapride from dopamine D2 receptor in Sprague-Dawley rat dorsolateral frontal cortex at 13.75 mg/kg, ip qd for 28 days by autoradiography relative to control; assay type: functional, organism-based; parameters: dose 13.75 mg/kg
In short: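 Male Sprague-Dawley rats, N = 8/group, daily ip dosing for 28 days with vehicle controls; cryostat sections (10 μm) preincubated 1 h RT. Incubation 1 h RT in 50 mM Tris-HCl pH 7.4, 120 mM NaCl, 5 mM KCl, 2 mM CaCl2, 1 mM MgCl2 with 1 nM [3H]nemonapride, 0.5 μM DTG, 0.1 μM pindolol. Nonspecific: 10 μM S(−)-sulpiride. Values fmol/mg tissue, % of control.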

Sequence of D(2) dopamine receptor (Rattus norvegicus) (P61169 whole entry): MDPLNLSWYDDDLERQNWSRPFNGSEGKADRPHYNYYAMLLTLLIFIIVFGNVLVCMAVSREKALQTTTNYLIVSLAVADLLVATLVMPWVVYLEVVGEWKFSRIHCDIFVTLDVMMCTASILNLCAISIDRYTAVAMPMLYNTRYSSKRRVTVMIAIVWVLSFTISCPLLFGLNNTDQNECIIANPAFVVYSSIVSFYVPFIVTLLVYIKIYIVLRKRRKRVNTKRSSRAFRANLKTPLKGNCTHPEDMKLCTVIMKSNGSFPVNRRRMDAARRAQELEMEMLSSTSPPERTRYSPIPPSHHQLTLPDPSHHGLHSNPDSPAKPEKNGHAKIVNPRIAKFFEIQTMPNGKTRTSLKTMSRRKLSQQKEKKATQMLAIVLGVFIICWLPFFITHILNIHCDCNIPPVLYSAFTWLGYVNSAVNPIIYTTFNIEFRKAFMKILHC

## Clc1ccc2c(c1)N=C(N1CCNCC1)c1cccnc1O2
Hippocampus [1]
  inhibition in vivo at 13.75 mg/kg: 92%
[2]
  inhibition in vivo at 13.75 mg/kg: 108%
[3]
  inhibition: 141%
[4]
  inhibition: 88%
Caudate-putamen [5]
  inhibition in vivo at 13.75 mg/kg: 87%
Hippocampus [6]
  inhibition in vivo at 13.75 mg/kg: 105%
[7]
  log K: 2.68
[8]
  inhibition: 28%
Caudate-putamen [9]
  inhibition in vivo at 13.75 mg/kg: 132%
[10]
  inhibition: 103%
